Experimental data as given in ChEMBL document CHEMBL4190216, “Asymmetric 1,5-diarylpenta-1,4-dien-3-ones: Antiproliferative activity in prostate epithelial cell models and pharmacokinetic studies” (Eur J Med Chem, 2017).

Key:
LNCaP = assay: Antiproliferative activity against human LNCAP cells assessed as decrease in cell viability after 3 days by WST assay; format: functional, cell-based; conditions: 72 h
Procedure, shortened: (§1)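 Cells were seeded at 3,200 per well. PC-3 and LNCaP were grown in RPMI-1640 and DU-145 in EMEM, each with 10% FBS and 1% penicillin/streptomycin, at 37 °C and 5% CO2. Cells were exposed for 3 days to at least five concentrations, with DMSO as vehicle control. WST-1 reagent was then added for 3 h at 37 °C and absorbance read at 430 nm. IC50 came from linear inhibition, averaged over triplicates.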

VCaP = assay: Antiproliferative activity against human VCaP cells expressing androgen receptor splice variants assessed as decrease in cell viability after 5 days by trypan blue exclusion assay; format: functional, cell-based; conditions: 120 h
[1] = Plasma concentration in Sprague-Dawley rat at 10 mg/kg administered via oral gavage measured at 3 hrs by HPLC-MS/MS analysis; format: ADME, organism-based
DU-145 [2] = assay: Potency index, ratio of curcumin IC50 to test compound IC50 for human DU145 cells; format: functional
[3] = Cmax in Sprague-Dawley rat at 10 mg/kg administered via oral gavage by HPLC-MS/MS analysis; format: ADME, organism-based; design: dose 10 mg/kg, route oral; conditions: in vivo
[4] = Tmax in Sprague-Dawley rat at 10 mg/kg administered via oral gavage by HPLC-MS/MS analysis; format: ADME, organism-based; conditions: in vivo
DU-145 [5] = assay: Antiproliferative activity against human DU145 cells assessed as decrease in cell viability after 3 days by WST assay; format: functional, cell-based; conditions: DU-145, 72 h; procedure, shortened: as §1
CWR22R = assay: Antiproliferative activity against human 22Rv1 cells expressing androgen receptor splice variants assessed as decrease in cell viability after 5 days by trypan blue exclusion assay; format: functional, cell-based; conditions: 22Rv1, 120 h
PC-3 [6] = assay: Antiproliferative activity against human PC3 cells assessed as decrease in cell viability after 3 days by WST assay; format: functional, cell-based; conditions: PC-3, 72 h; procedure, shortened: as §1
[7] = Plasma concentration in Sprague-Dawley rat at 10 mg/kg administered via oral gavage measured at 6 hrs by HPLC-MS/MS analysis; format: ADME, organism-based
PWR-1E [8] = assay: Potency index, ratio of curcumin IC50 to test compound IC50 for human PWR-1E cells expressing androgen receptor and PSA; format: functional
[9] = Antiproliferative activity against human LNCaP95 cells expressing androgen receptor splice variants assessed as decrease in cell viability after 5 days by trypan blue exclusion assay; format: functional, cell-based; conditions: LNCaP-95, 120 h
[10] = Plasma concentration in Sprague-Dawley rat at 10 mg/kg administered via oral gavage measured after 1 day by HPLC-MS/MS analysis; format: ADME, organism-based
[11] = Plasma concentration in Sprague-Dawley rat at 10 mg/kg administered via oral gavage measured at 1 hr by HPLC-MS/MS analysis; format: ADME, organism-based
PC-3 [12] = assay: Potency index, ratio of curcumin IC50 to test compound IC50 for human PC3 cells; format: functional
[13] = AUC in Sprague-Dawley rat at 10 mg/kg administered via oral gavage by HPLC-MS/MS analysis; format: ADME, organism-based; conditions: in vivo
Rattus norvegicus = assay: Acute toxicity in Sprague-Dawley rat assessed as mortality at 10 mg/kg administered via oral gavage after 72 hrs; format: organism-based; conditions: in vivo
Procedure, shortened: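 Male Sprague-Dawley rats (250–300 g, n = 4) each received a single 10 mg/kg oral gavage dose. The vehicle was 5% DMSO, 40% polyethylene glycol 400 and 55% saline. Blood was drawn from the lateral tail vein at 1, 3, 6 and 24 h for plasma drug levels. Toxicity was scored as observed deaths after dosing.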

PWR-1E [14] = assay: Antiproliferative activity against human PWR-1E cells expressing androgen receptor and PSA assessed as decrease in cell viability after 3 days by WST assay; format: functional, cell-based; conditions: 72 h
Procedure, shortened: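 Non-malignant prostate epithelial PWR-1E (adenovirus 12/SV40-immortalized) was seeded at 5,000 per well. Cells were exposed for 3 days at 37 °C in a CO2 incubator to at least five concentrations, with DMSO as vehicle control. WST-1 reagent was then added for 3 h at 37 °C and absorbance read at 430 nm. IC50 came from linear inhibition, as the mean of triplicate determinations.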

In the case of `CC(C)n1c(/C=C/C(=O)/C=C/c2ccccn2)nc2ccccc21`, the IC50 (LNCaP) is reported as 30 nM, the IC50 (VCaP) is reported as 640 nM and the concentration at 3 h [1] is reported as 4260 ng/mL. For the same compound, the “Ratio IC50” value (DU-145 [2]) was 219, the Cmax [3] was 13.5 µM and the Tmax [4] was 3 h. It also gave an IC50 (DU-145 [5]) of 120 nM, an IC50 (CWR22R) of 450 nM and an IC50 (PC-3 [6]) of 40 nM. For the same compound, the concentration at 6 h [7] was 456 ng/mL, the “Ratio IC50” value (PWR-1E [8]) was 885 and the IC50 [9] was 260 nM. The concentration at 24 h [10] was 103 ng/mL, the concentration at 1 h [11] was 823 ng/mL and the “Ratio IC50” value (PC-3 [12]) was 636. For the same compound, the AUC [13] was 17600 ng·h/mL, the Activity (Rattus norvegicus) was “Toxic” and the IC50 (PWR-1E [14]) was 10 nM.
